Source: paper PMC8456861 (Transplant International, 2021)
Entries after “also recorded” stand apart in the source; their conditions may differ. Where two headings read alike, the source gives them in different places.

Tests used:
[1] = test system: CYP3A4/CYP3A5‐dependent metabolism; type: in vivo, patients (kidney transplant recipients with late ABMR); details: for C0/D ratio: week 12, median [IQR]
CYP3A4/CYP3A5 = type: in vivo, patients (kidney transplant recipients with late ABMR); details: human, whole blood, C0 level; for C0 at 12 week: week 12, median [IQR]
CYP2C19 and CYP3A4 = assay: Pantoprazole pharmacokinetics; type: in vivo, patients (kidney transplant recipients with late ABMR)
Procedure, shortened: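 20 mg pantoprazole given as an i.v. bolus on day 0, week 12 and week 52. At day 0 and week 12, dosing preceded study injection. EDTA blood was drawn pre-dose and 1, 2, 3, 4, 5 and 6 h after dosing, spun at 2000 g for 10 min at 4°C and stored at −80 °C. Plasma levels measured by HPLC-MS/MS. Noncompartmental Cmax, AUC0-last, AUC0-inf and T1/2 reported as median (IQR); Wilcoxon/Mann–Whitney tests.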

CYP enzymes = details: critically ill patients; cited from earlier work
[2] = earlier studies; cited from earlier work
CYP3A4 [3] = details: patients with rheumatoid arthritis; cited from earlier work
CYP3A4 [4] = details: 19 patients with active rheumatoid arthritis; cited from earlier work
[5] = test system: late antibody‐mediated rejection (ABMR); details: cited from earlier work
Liver parameters = type: in vivo, patients (kidney transplant recipients with late ABMR); details: ALAT, AST, CHE
C‐reactive protein (CRP) = assay: High‐sensitive CRP under clazakizumab; type: in vivo, patients (kidney transplant recipients with late ABMR); details: clazakizumab 25 mg s.c. 4‐weekly
Procedure, shortened: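 Serum high-sensitivity CRP measured by latex particle-enhanced immunoturbidimetric assay on an automated analyser (functional sensitivity 0.03 mg/dl). Randomised double-blind design: clazakizumab 25 mg s.c. or 0.9% saline placebo every 4 weeks to week 12, then open clazakizumab 4-weekly to week 52. Data given as median (IQR).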

[6] = Clazakizumab arm (n = 10), median (IQR)
[7] = Placebo arm (clazakizumab in part B), median (IQR)
[8] = Placebo arm (n = 10), median (IQR)

For `CO[C@H]1C[C@@H]2CC[C@@H](C)[C@@](O)(O2)C(=O)C(=O)N2CCCC[C@H]2C(=O)O[C@H]([C@H](C)C[C@@H]2CC[C@@H](OCCO)[C@H](OC)C2)CC(=O)[C@H](C)/C=C(\C)[C@@H](O)[C@@H](OC)C(=O)[C@H](C)C[C@H](C)/C=C/C=C/C=C/1C` [everolimus], which “decrease in C0/D ratio” value ([1]; single patient, individual course over the study) is on record?
Its value is “approximately 50%”.

Which results are given for `C=CC[C@@H]1/C=C(\C)C[C@H](C)C[C@H](OC)[C@H]2O[C@@](O)(C(=O)C(=O)N3CCCC[C@H]3C(=O)O[C@H](/C(C)=C/[C@@H]3CC[C@@H](O)[C@H](OC)C3)[C@H](C)[C@@H](O)CC1=O)[C@H](C)C[C@@H]2OC` [tacrolimus]?
C0 at 12 week (CYP3A4/CYP3A5; clazakizumab arm (n = 6)): 7 ng/mL; C0 at 12 week (CYP3A4/CYP3A5; placebo arm (n = 7)): 6.4 ng/mL; concentration at 0 day (CYP3A4/CYP3A5; baseline, Clazakizumab arm, median (IQR)): 5.6 ng/mL; C0/D ratio ([1]; clazakizumab arm (n = 6)): 2.15 [1.13–4.35] ng/ml/mg; C0/D ratio ([1]; placebo arm (n = 7)): 2.0 [0.73–2.03] ng/ml/mg

With `COc1ccnc(C[S+]([O-])c2nc3ccc(OC(F)F)cc3[nH]2)c1OC` (centres unmarked) [pantoprazole] as the molecule, how does the “Percent change from day 0 to week 12, AUC0‐inf” value (CYP2C19 and CYP3A4; [6]) read?
Its value is 4.0 (−6.4‐80.3) Percent.

And the “Percent change from day 0 to week 12, T1/2” value (CYP2C19 and CYP3A4; [6])?
The value was 18.4 (−0.4–23.2) Percent.

And the “Percent change from day 0 to week 52, AUC0‐inf” value (CYP2C19 and CYP3A4; Clazakizumab arm, median (IQR))?
Its value is 52.3 (−5.6–64.1) Percent.

What about the “Percent change from day 0 to week 52, AUC0‐last” value (CYP2C19 and CYP3A4; Clazakizumab arm, median (IQR)) of the same molecule?
Its value is 41.9 (0.4–84.5) Percent.

What about the “Percent change from day 0 to week 52, Cmax” value (CYP2C19 and CYP3A4; Clazakizumab arm, median (IQR)) of the same molecule?
The value was 22.5 (1.6‐37.8) Percent.

What about the “Percent change from day 0 to week 52, T1/2” value (CYP2C19 and CYP3A4; Clazakizumab arm, median (IQR)) of the same molecule?
Its value is 8.8 (−9.7‐56.8) Percent.

What about the “Percent change from day 0 to week 52, AUC0‐inf” value (CYP2C19 and CYP3A4; [7]) of the same molecule?
The value was 0.72 (−42.7–64.0) Percent.

And the “Percent change from day 0 to week 52, AUC0‐last” value (CYP2C19 and CYP3A4; [7])?
The value was 13.6 (−47.2–50.5) Percent.

And the “Percent change from day 0 to week 12, AUC0‐inf” value (CYP2C19 and CYP3A4; [8])?
The value was 13.8 (−17.7‐27.8) Percent.

What about the “Percent change from day 0 to week 12, AUC0‐last” value (CYP2C19 and CYP3A4; [8]) of the same molecule?
Its value is 15.6 (−18.7‐31.1) Percent.

What about the “Percent change from day 0 to week 12, Cmax” value (CYP2C19 and CYP3A4; [8]) of the same molecule?
The value was 5.7 (−10.7‐41.3) Percent.

What about the “Percent change from day 0 to week 12, T1/2” value (CYP2C19 and CYP3A4; [8]) of the same molecule?
Its value is 0.2 (−14.4‐21.5) Percent.

And the “Percent change from day 0 to week 12, AUC0‐inf” value (CYP2C19 and CYP3A4; Total (n = 20), median (IQR))?
The value was 11.6 (−11.7‐31.4) Percent.

And the “Percent change from day 0 to week 12, AUC0‐last” value (CYP2C19 and CYP3A4; Total (n = 20), median (IQR))?
Its value is 10.4 (−8.0‐27.8) Percent.

And the “Percent change from day 0 to week 12, Cmax” value (CYP2C19 and CYP3A4; Total (n = 20), median (IQR))?
The value was 2.1 (−12.2‐26.3) Percent.

What about the “Percent change from day 0 to week 12, T1/2” value (CYP2C19 and CYP3A4; Total (n = 20), median (IQR)) of the same molecule?
The value was 5.9 (−4.5–23.2) Percent.

And the “Percent change from day 0 to week 52, AUC0‐inf” value (CYP2C19 and CYP3A4; Total, median (IQR))?
The value was 31.9 (−22.5–64.0) Percent.

What about the “Percent change from day 0 to week 52, AUC0‐last” value (CYP2C19 and CYP3A4; Total, median (IQR)) of the same molecule?
Its value is 25.3 (−15.9–51.7) Percent.

And the “Percent change from day 0 to week 52, Cmax” value (CYP2C19 and CYP3A4; Total, median (IQR))?
The value was 5.5 (−22.1‐33.6) Percent.

And the Cmax (CYP2C19 and CYP3A4; human, plasma, iv, 20 mg, Cmax, 20 mg i.v., day 0, Total (n = 20), median (IQR))?
The Cmax was 1490 ng/mL.

What about the half-life (CYP2C19 and CYP3A4; human, plasma, iv, 20 mg, T1/2, 20 mg i.v., day 0, Total (n = 20), median (IQR)) of the same molecule?
The half-life was 1.08 h.

What about the “half‐life, fold longer than in this study's patients / healthy volunteers” value (CYP enzymes) of the same molecule?
Its value is “approximately 5 fold”.

What about the “half‐life” value [2] of the same molecule?
Its value is “generally less than two hours”.

And the “time to complete absorption” value [2]?
The value was “about 12 hours”.

For tocilizumab: anti‐IL‐6R antibody, which “effect on CYP activity and simvastatin metabolism” value (CYP3A4 [3]) is on record?
Its value is “restored diminished CYP activity and substantially enhanced the metabolism of simvastatin”.

B1: sarilumab: anti‐IL‐6R antibody (antibody, chains of the INN, looked up, V domains shown)
VH: EVQLVESGGGLVQPGRSLRLSCAASRFTFDDYAMHWVRQAPGKGLEWVSGISWNSGRIGYADSVKGRFTISRDNAENSLFLQMNGLRAEDTALYYCAKGRDSFDIWGQGTMVTVSS
VL: DIQMTQSPSSVSASVGDRVTITCRASQGISSWLAWYQQKPGKAPKLLIYGASSLESGVPSRFSGSGSGTDFTLTISSLQPEDFASYYCQQANSFPYTFGQGTKLEIK
Which “effect on altered simvastatin exposure” value (CYP3A4 [4]) does the source give for B1 here?
The value was “fully reversed”.

B2: clazakizumab: monoclonal anti‐IL‐6 antibody (Vitaeris Inc.), 25 mg subcutaneously at 4‐weekly intervals (antibody, chains of the INN, looked up, V domains shown)
VH: EVQLVESGGGLVQPGGSLRLSCAASGFSLSNYYVTWVRQAPGKGLEWVGIIYGSDETAYATSAIGRFTISRDNSKNTLYLQMNSLRAEDTAVYYCARDDSSDWDAKFNLWGQGTLVTVSS
VL: AIQMTQSPSSLSASVGDRVTITCQASQSINNELSWYQQKPGKAPKLLIYRASTLASGVPSRFSGSGSGTDFTLTISSLQPDDFATYYCQQGYSLRNIDNAFGGGTKVEIK
Which results are given for B2?
effect on DSA ([5]; after 3 months): significant reduction of DSA; effect on ABMR activity (microcirculation inflammation, molecular ABMR scores) ([5]; after prolonged treatment): modulation of ABMR activity; effect on progression of graft dysfunction ([5]; over a period of a year): significantly halted the progression of graft dysfunction; effect on liver parameters (Liver parameters): no meaningful effect; impact on pantoprazole pharmacokinetics / CYP‐dependent drug metabolism (CYP2C19 and CYP3A4; IL‐6 blockade up to 52 weeks): no clinically meaningful impact; also recorded: did not enhance CYP‐dependent drug metabolism; effect on CRP levels (C‐reactive protein (CRP)): suppressed to undetectable levels; also recorded: virtually complete reduction
